Experimental data taken from ChEMBL document CHEMBL4811241, “Revisiting Pyrazolo[3,4-d]pyrimidine Nucleosides as Anti-Trypanosoma cruzi and Antileishmanial Agents” (J Med Chem, 2021).

Experiments:
[1] = Cytotoxicity against Swiss mouse peritoneal macrophages assessed as cell detachment, lysis and granulation measured after 5 days by microscopic analysis; format: cell-based, Peritoneal macrophage; conditions: time 5 day
How it was run: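 Scored within the Leishmania macrophage assay over 5 days: detachment, lysis and granulation judged semi-quantitatively by microscopy across at least 500 cells. CC50 derived from % reduction in normal cells versus untreated wells.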

Leishmania infantum = assay: Antileishmanial activity against amastigote form of Leishmania infantum MHOM/MA(BE)/67 infected in Swiss mouse peritoneal macrophages assessed as reduction in parasite growth treated at 2 hrs post-infection and measured after 5 days by Giemsa staining based microscopic analysis; format: functional, organism-based; conditions: MHOM/MA(BE)/67, Peritoneal macrophage
How it was run: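 Swiss mouse peritoneal macrophages, harvested after 2-day potato-starch stimulation, infected 48 h after plating; compounds added 2 h post-infection.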

Trypanosoma cruzi = assay: Antitrypanosomal activity against nifurtimox-sensitive Trypanosoma cruzi Tulahuen CL2 infected in human MRC-5 SV2 cells assessed as inhibition of parasite growth measured after 7 days by spectrophotometric analysis; format: functional, organism-based; conditions: Tulahuen CL2, MRC-5 SV2, 168 h
[2] = Selectivity index, ratio of CC50 for human MRC-5 SV2 cells to IC50 for antitrypanosomal activity against nifurtimox-sensitive Trypanosoma cruzi Tulahuen CL2 infected in human MRC-5 SV2 cells; format: toxicity, cell-based; conditions: read-out: Ratio CC50/IC50
How it was run: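 Ratio of MRC-5SV2 CC50 (3-day resazurin assay) to IC50 against T. cruzi amastigotes in MRC-5SV2 cells (7-day CPRG assay).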

[3] = Cytotoxicity against human MRC-5 SV2 cells assessed as reduction in cell growth measured after 3 days by resazurin dye based fluorometric analysis; conditions: time 3 day
[4] = Selectivity index, ratio of CC50 for Swiss mouse peritoneal macrophages to IC50 for antileishmanial activity against amastigote form of Leishmania infantum MHOM/MA(BE)/67 infected in Swiss mouse peritoneal macrophages; format: toxicity; conditions: read-out: Ratio CC50/IC50
How it was run: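 Ratio of macrophage CC50 to L. infantum amastigote IC50, both taken from the same 5-day macrophage assay.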

Structure (SMILES): N#Cc1nn([C@@H]2O[C@H](CO)[C@@H](O)[C@H]2O)c2ncnc(N)c12
- CC50 at 120 h [1]: > 64 µM
- IC50 (Leishmania infantum): 8 µM
- IC50 (Trypanosoma cruzi): 0.95 µM
- selectivity ratio [2]: 36
- CC50 at 72 h [3]: 34.6 µM
- selectivity ratio [4]: > 8

Structure (SMILES): Cc1ccc(-c2nn([C@@H]3O[C@H](CO)[C@@H](O)[C@H]3O)c3ncnc(N)c23)s1
- CC50 at 120 h [1]: > 64 µM
- IC50 (Leishmania infantum): ≥ 32 µM
- IC50 (Trypanosoma cruzi): 7.1 µM
- selectivity ratio [2]: > 9
- CC50 at 72 h [3]: > 64 µM
- selectivity ratio [4]: > 1

Structure (SMILES): Nc1ncnc2c1c(Cl)nn2[C@@H]1O[C@H](CO)[C@@H](O)[C@H]1O
- CC50 at 120 h [1]: > 64 µM
- IC50 (Leishmania infantum): > 64 µM
- IC50 (Trypanosoma cruzi): 2.89 µM
- selectivity ratio [2]: > 22
- CC50 at 72 h [3]: > 64 µM
- selectivity ratio [4]: > 1

Structure (SMILES): Nc1ncnc2c1c(-c1ccncc1)nn2[C@@H]1O[C@H](CO)[C@@H](O)[C@H]1O
- CC50 at 120 h [1]: > 64 µM
- IC50 (Leishmania infantum): 25.4 µM
- IC50 (Trypanosoma cruzi): 21.5 µM
- selectivity ratio [2]: > 3
- CC50 at 72 h [3]: > 64 µM
- selectivity ratio [4]: > 3

Structure (SMILES): NC(=O)c1nn([C@@H]2O[C@H](CO)[C@@H](O)[C@H]2O)c2ncnc(N)c12
- CC50 at 120 h [1]: 8 µM
- IC50 (Leishmania infantum): 8.11 µM
- IC50 (Trypanosoma cruzi): 0.25 µM
- selectivity ratio [2]: 1
- CC50 at 72 h [3]: 0.25 µM
- selectivity ratio [4]: 1

Structure (SMILES): Cc1nn([C@@H]2O[C@H](CO)[C@@H](O)[C@H]2O)c2ncnc(N)c12
- CC50 at 120 h [1]: 40 µM
- IC50 (Leishmania infantum): 32.7 µM
- IC50 (Trypanosoma cruzi): 4.68 µM
- selectivity ratio [2]: 12
- CC50 at 72 h [3]: 57.5 µM
- selectivity ratio [4]: 1

Structure (SMILES): NCc1nn([C@@H]2O[C@H](CO)[C@@H](O)[C@H]2O)c2ncnc(N)c12
- CC50 at 120 h [1]: 8 µM
- IC50 (Leishmania infantum): 2 µM
- IC50 (Trypanosoma cruzi): 11.1 µM
- selectivity ratio [2]: 5
- CC50 at 72 h [3]: 59.3 µM
- selectivity ratio [4]: 4

Structure (SMILES): Nc1ncnc2c1c(-c1ccccn1)nn2[C@@H]1O[C@H](CO)[C@@H](O)[C@H]1O
- CC50 at 120 h [1]: > 64 µM
- IC50 (Leishmania infantum): ≥ 50.8 µM
- IC50 (Trypanosoma cruzi): 30.1 µM
- selectivity ratio [2]: 1
- CC50 at 72 h [3]: 36.4 µM
- selectivity ratio [4]: 1

Structure (SMILES): Nc1ncnc2c1c(C(=O)Nc1ccccc1)nn2[C@@H]1O[C@H](CO)[C@@H](O)[C@H]1O
- CC50 at 120 h [1]: 32 µM
- IC50 (Leishmania infantum): 32.5 µM
- IC50 (Trypanosoma cruzi): > 64 µM
- CC50 at 72 h [3]: > 64 µM
- selectivity ratio [4]: 1

Structure (SMILES): Nc1ncnc2c1c(-c1c[nH]nn1)nn2[C@@H]1O[C@H](CO)[C@@H](O)[C@H]1O
- CC50 at 120 h [1]: > 64 µM
- IC50 (Leishmania infantum): 43.1 µM
- IC50 (Trypanosoma cruzi): 0.43 µM
- selectivity ratio [2]: 1
- CC50 at 72 h [3]: 0.6 µM
- selectivity ratio [4]: > 1

Structure (SMILES): Nc1ncnc2c1c(Br)nn2[C@@H]1O[C@H](CO)[C@@H](O)[C@H]1O
- CC50 at 120 h [1]: > 64 µM
- IC50 (Leishmania infantum): 29.4 µM
- IC50 (Trypanosoma cruzi): 4.37 µM
- selectivity ratio [2]: > 15
- CC50 at 72 h [3]: > 64 µM
- selectivity ratio [4]: > 2

Structure (SMILES): C#Cc1nn([C@@H]2O[C@H](CO)[C@@H](O)[C@H]2O)c2ncnc(N)c12
- CC50 at 120 h [1]: ≥ 8 µM
- IC50 (Leishmania infantum): 10.4 µM
- IC50 (Trypanosoma cruzi): 2.78 µM
- selectivity ratio [2]: 20
- CC50 at 72 h [3]: ≥ 46.5 µM
- selectivity ratio [4]: 1

Structure (SMILES): Nc1ncnc2c1c(C#Cc1ccccc1)nn2[C@@H]1O[C@H](CO)[C@@H](O)[C@H]1O
- CC50 at 120 h [1]: > 64 µM
- IC50 (Leishmania infantum): 49.4 µM
- IC50 (Trypanosoma cruzi): 29.4 µM
- selectivity ratio [2]: > 2
- CC50 at 72 h [3]: > 64 µM
- selectivity ratio [4]: > 1

Structure (SMILES): Nc1ncnc2c1c(Br)nn2[C@@H]1O[C@H](CO)[C@@H](F)[C@H]1O
- CC50 at 120 h [1]: 0.13 µM
- IC50 (Leishmania infantum): 0.08 µM
- IC50 (Trypanosoma cruzi): 1.06 µM
- CC50 at 72 h [3]: 0.23 µM
- selectivity ratio [4]: 1

Structure (SMILES): Nc1ncnc2c1c(C(F)F)nn2[C@@H]1O[C@H](CO)[C@@H](O)[C@H]1O
- CC50 at 120 h [1]: 0.25 µM
- IC50 (Leishmania infantum): 0.25 µM
- IC50 (Trypanosoma cruzi): 8.3 µM
- selectivity ratio [2]: < 1
- CC50 at 72 h [3]: 2.42 µM
- selectivity ratio [4]: 1

Structure (SMILES): Nc1ncnc2c1c(Oc1ccccc1)nn2[C@@H]1O[C@H](CO)[C@@H](O)[C@H]1O
- CC50 at 120 h [1]: > 64 µM
- IC50 (Leishmania infantum): 32 µM
- IC50 (Trypanosoma cruzi): > 64 µM
- CC50 at 72 h [3]: > 64 µM
- selectivity ratio [4]: > 2

Structure (SMILES): C=C(C)c1nn([C@@H]2O[C@H](CO)[C@@H](O)[C@H]2O)c2ncnc(N)c12
- CC50 at 120 h [1]: 32 µM
- IC50 (Leishmania infantum): 24.1 µM
- IC50 (Trypanosoma cruzi): 29.5 µM
- selectivity ratio [2]: < 1
- CC50 at 72 h [3]: 0.35 µM
- selectivity ratio [4]: 1

Structure (SMILES): Nc1ncnc2c1c(/C=C/c1ccccc1)nn2[C@@H]1O[C@H](CO)[C@@H](O)[C@H]1O
- CC50 at 120 h [1]: > 64 µM
- IC50 (Leishmania infantum): 50.8 µM
- IC50 (Trypanosoma cruzi): 16.5 µM
- selectivity ratio [2]: > 4
- CC50 at 72 h [3]: > 64 µM
- selectivity ratio [4]: > 1

Structure (SMILES): C=Cc1nn([C@@H]2O[C@H](CO)[C@@H](O)[C@H]2O)c2ncnc(N)c12
- CC50 at 120 h [1]: 32 µM
- IC50 (Leishmania infantum): 12.7 µM
- IC50 (Trypanosoma cruzi): > 64 µM
- CC50 at 72 h [3]: > 64 µM
- selectivity ratio [4]: 3

Structure (SMILES): Nc1ncnc2c1c(-c1ccc(Cl)cc1)nn2[C@H]1C[C@H](O)[C@@H](CO)O1
- CC50 at 120 h [1]: ≥ 32 µM
- IC50 (Leishmania infantum): ≥ 32.5 µM
- IC50 (Trypanosoma cruzi): 2.49 µM
- selectivity ratio [2]: > 22
- CC50 at 72 h [3]: > 64 µM
- selectivity ratio [4]: 1

Structure (SMILES): Oc1ncnc2[nH]ncc12 [ALLOPURINOL]
- CC50 at 120 h [1]: > 64 µM
- IC50 (Leishmania infantum): 3.51 µM
- IC50 (Trypanosoma cruzi): 9.75 µM
- selectivity ratio [2]: > 7
- CC50 at 72 h [3]: > 64 µM
- selectivity ratio [4]: > 18

Structure (SMILES): Nc1ncnc2c1c(-c1ccc(Cl)cc1Cl)nn2[C@@H]1O[C@H](CO)[C@@H](O)[C@H]1O
- CC50 at 120 h [1]: > 64 µM
- IC50 (Leishmania infantum): 52.8 µM
- IC50 (Trypanosoma cruzi): 6.06 µM
- selectivity ratio [2]: > 11
- CC50 at 72 h [3]: > 64 µM
- selectivity ratio [4]: > 1

Structure (SMILES): CNc1nn([C@@H]2O[C@H](CO)[C@@H](O)[C@H]2O)c2ncnc(N)c12
- CC50 at 120 h [1]: > 64 µM
- IC50 (Leishmania infantum): 50.8 µM
- IC50 (Trypanosoma cruzi): > 64 µM
- CC50 at 72 h [3]: > 64 µM
- selectivity ratio [4]: > 1

Structure (SMILES): Nc1ncnc2c1c(-c1ccc(Cl)cc1)nn2[C@@H]1O[C@H](CO)C[C@H]1O
- CC50 at 120 h [1]: > 64 µM
- IC50 (Leishmania infantum): > 64 µM
- IC50 (Trypanosoma cruzi): 1.04 µM
- selectivity ratio [2]: > 61
- CC50 at 72 h [3]: > 64 µM

Structure (SMILES): Cc1cc(Cl)ccc1-c1nn([C@@H]2O[C@H](CO)[C@@H](O)[C@H]2O)c2ncnc(N)c12
- CC50 at 120 h [1]: > 64 µM
- IC50 (Leishmania infantum): > 64 µM
- IC50 (Trypanosoma cruzi): 3.76 µM
- selectivity ratio [2]: > 17
- CC50 at 72 h [3]: > 64 µM

Structure (SMILES): Nc1ncnc2c1c(-c1ccc(F)cc1)nn2[C@@H]1O[C@H](CO)[C@@H](O)[C@H]1O
- CC50 at 120 h [1]: > 64 µM
- IC50 (Leishmania infantum): > 64 µM
- IC50 (Trypanosoma cruzi): 3.36 µM
- selectivity ratio [2]: > 19
- CC50 at 72 h [3]: > 64 µM

Structure (SMILES): N#Cc1ccc(-c2nn([C@@H]3O[C@H](CO)[C@@H](O)[C@H]3O)c3ncnc(N)c23)cc1
- CC50 at 120 h [1]: > 64 µM
- IC50 (Leishmania infantum): > 64 µM
- IC50 (Trypanosoma cruzi): 32 µM
- selectivity ratio [2]: > 2
- CC50 at 72 h [3]: > 64 µM

Structure (SMILES): Nc1ncnc2c1c(-c1cccs1)nn2[C@@H]1O[C@H](CO)[C@@H](O)[C@H]1O
- CC50 at 120 h [1]: > 64 µM
- IC50 (Leishmania infantum): > 64 µM
- IC50 (Trypanosoma cruzi): 10.4 µM
- selectivity ratio [2]: 3
- CC50 at 72 h [3]: 32 µM

Structure (SMILES): Nc1ncnc2c1c(C(F)(F)F)nn2[C@@H]1O[C@H](CO)[C@@H](O)[C@H]1O
- CC50 at 120 h [1]: > 64 µM
- IC50 (Leishmania infantum): > 64 µM
- IC50 (Trypanosoma cruzi): 27 µM
- selectivity ratio [2]: < 1
- CC50 at 72 h [3]: 13.3 µM
